Data on seven compounds can be found in ChEMBL document CHEMBL1131195, “Antileishmanial chalcones: statistical design, synthesis, and three-dimensional quantitative structure-activity relationship analysis” (J Med Chem, 1998).

Test [1] in a line: Inhibitory activity against phytohemagglutininin A-induced proliferation of human lymphocytes; Not tested due to low solubility. Type of test: functional.
In test [2] the test system is Leishmania donovani. As to the kind of experiment: Tested in vitro for anti-leishmanial activity against Leishmania. donovani; Not tested due to low solubility. Type of test: functional, organism-based.
The subject of test [3] is Leishmania donovani. As to the kind of experiment: Tested in vitro for anti-leishmanial activity against Leishmania donovani. In kind it is functional, organism-based. The essentials: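 In vitro assay using Leishmania donovani promastigotes incubated with increasing chalcone concentrations, with inhibition of parasite proliferation as the read-out.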

For the compound `CN(C)c1ccc(C(=O)/C=C/c2ccc([N+](=O)[O-])cc2)cc1`, the IC50 result (in test [1]; in the test on Leishmania donovani [2]) was “Not Active” in each case.
Consider `CN(C)c1ccc(/C=C/C(=O)c2ccc([N+](=O)[O-])cc2)cc1`, for which the IC50 result (in test [1]; in the test with Leishmania donovani [2]) was “Not Active” throughout.
On to `O=C(/C=C/c1ccc(Oc2ccccc2)cc1)c1ccc(C2CCCCC2)cc1`, for which the IC50 result (in test [1]; in the test on Leishmania donovani [2]) was “Not Active” in each case.
As for `CCCCCCOc1ccc(C(=O)/C=C/c2ccc(OC)cc2OC)cc1`, the IC50 result in test [1] was “Not Active”; with Leishmania donovani [3] it was 136 µM.
Turning to `COc1cc(/C=C/C(=O)c2ccc(N(C)C)cc2)cc(OC)c1`, the IC50 result (in test [1]; with Leishmania donovani [2]) was “Not Active” each time.
With `CCCCOc1ccc(C(=O)/C=C/c2ccc(OC)cc2OC)cc1`, the results for the IC50 result (in test [1]; with Leishmania donovani [3]) were “Not Active” and 95 µM, respectively.
As for `C=CCOc1ccccc1C(=O)/C=C/c1ccc(OC)cc1OC`, the IC50 result in test [1] is “Not Active”; in the test on Leishmania donovani [3], 5 µM.
